Laboratory results published in PMC7888308 (ACS Pharmacology & Translational Science, 2021).
Numbering of substitutions follows the chain as printed. Converted amounts (≈) assume the structure as drawn.

What was measured:
[1] = target: T1, UGT1A9 R464G (Homo sapiens, UniProt O60656, R464G); test: CAB glucuronidation by UGT1A9 R464G expressed in COS-7 cells; format: in vitro ADME
T1 sequence (O60656 26-530 R464G): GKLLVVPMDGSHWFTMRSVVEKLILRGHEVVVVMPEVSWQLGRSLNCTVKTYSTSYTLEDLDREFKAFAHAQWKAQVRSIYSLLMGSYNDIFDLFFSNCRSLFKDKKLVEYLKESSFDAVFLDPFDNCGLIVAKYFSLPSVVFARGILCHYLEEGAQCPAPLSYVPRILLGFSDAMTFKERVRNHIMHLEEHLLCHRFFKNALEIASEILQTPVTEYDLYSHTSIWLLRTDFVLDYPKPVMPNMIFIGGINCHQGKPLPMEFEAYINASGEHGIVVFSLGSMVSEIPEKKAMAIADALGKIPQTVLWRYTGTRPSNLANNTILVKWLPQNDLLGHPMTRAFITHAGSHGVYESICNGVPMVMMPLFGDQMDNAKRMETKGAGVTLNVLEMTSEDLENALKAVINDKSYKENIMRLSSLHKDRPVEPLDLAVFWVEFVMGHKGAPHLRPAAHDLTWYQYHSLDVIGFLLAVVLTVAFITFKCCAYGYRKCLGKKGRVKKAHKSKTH

[2] = target: T2, wild-type UGT1A1 (Homo sapiens, UniProt P22309); test: glucuronidation by wild-type UGT1A1 expressed in COS-7 cells; format: in vitro ADME; conditions: 20 μM drug, 24 h
T2 sequence (P22309 26-533): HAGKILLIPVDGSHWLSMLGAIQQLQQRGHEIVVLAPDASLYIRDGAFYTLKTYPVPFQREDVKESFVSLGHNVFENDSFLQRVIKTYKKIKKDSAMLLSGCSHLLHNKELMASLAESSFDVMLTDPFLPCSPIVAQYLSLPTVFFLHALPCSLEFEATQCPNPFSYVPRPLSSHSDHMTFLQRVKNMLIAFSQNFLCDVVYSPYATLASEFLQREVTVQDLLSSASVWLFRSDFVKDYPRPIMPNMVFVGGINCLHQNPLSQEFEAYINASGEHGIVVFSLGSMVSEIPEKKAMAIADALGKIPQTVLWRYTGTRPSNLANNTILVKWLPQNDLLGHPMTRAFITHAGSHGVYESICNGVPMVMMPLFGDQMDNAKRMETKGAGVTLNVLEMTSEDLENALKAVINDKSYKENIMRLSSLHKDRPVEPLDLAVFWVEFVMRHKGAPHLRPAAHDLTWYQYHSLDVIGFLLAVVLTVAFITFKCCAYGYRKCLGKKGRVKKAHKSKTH

[3] = target: T3, UGT1A9 H217Y (Homo sapiens, UniProt O60656, H217Y); test: CAB glucuronidation by UGT1A9 H217Y expressed in COS-7 cells; format: in vitro ADME
T3 sequence (O60656 26-530 H217Y): T1 sequence (O60656 26-530 R464G) with H192Y, G439R

[4] = system: human kidney microsomes; test: human kidney microsome metabolism experiment; format: in vitro ADME; conditions: CAB 10 μM, microsomes 0.5 mg/mL, UGT cofactor, 60 min, 37 °C
[5] = system: UGT1A9; conditions: reaction phenotyping; cited from earlier work
[6] = HPTN 077 participants, South Africa, Brazil, Malawi, United States; cited from earlier work
[7] = target: T4, UGT1A1 P152T (Homo sapiens, UniProt P22309, P152T); test: glucuronidation by UGT1A1 P152T expressed in COS-7 cells; format: in vitro ADME; conditions: 20 μM drug, 24 h, compared to wild-type UGT1A1
T4 sequence (P22309 26-533 P152T): T2 sequence (P22309 26-533) with P127T

[8] = target: T5, UGT1A9 wild-type (Homo sapiens, UniProt O60656); test: CAB glucuronidation by UGT1A9 wild-type expressed in COS-7 cells; format: in vitro ADME
T5 sequence (O60656 26-530): T1 sequence (O60656 26-530 R464G) with G439R

[9] = system: human liver microsomes; test: human liver microsome metabolism experiment; format: in vitro ADME; conditions: CAB 10 μM, microsomes 0.5 mg/mL, UDPGA, 60 min, 37 °C
How it was run: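 Pooled liver microsomes (50 mixed-sex donors, 0.5 mg/mL) were preincubated 5 min at 37 °C with test compound (10 μM) in 100 mM potassium phosphate, pH 7.4. A UGT reaction mixture containing 25 mM UDPGA plus alamethicin was added, and reactions ran 60 min at 37 °C. Acetonitrile quench, centrifugation, drying and methanol reconstitution followed. Glucuronide was detected by LC–MS/MS using the m/z 582 → 406 transition.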

[10] = pH 6.8 phosphate buffer at 20 °C; cited from earlier work
[11] = system: UGT1A1; conditions: reaction phenotyping; cited from earlier work
[12] = system: HIV integrase; conditions: in vitro assays; cited from earlier work

SMILES | formation of CAB-glucuronide by UGT1A9 R464G ([1]; 24 h incubation with CAB) | CAB-glucuronide production by UGT1A9 R464G ([1]; 48 h treatment with CAB) | glucuronidation in cells transfected with wild-type UGT1A1 [2] | formation of CAB-glucuronide by UGT1A9 H217Y ([3]; 24 h incubation with CAB) | CAB-glucuronide production by UGT1A9 H217Y ([3]; 48 h treatment with CAB) | metabolite formation in human kidney microsomes [4] | fractional contribution of UGT1A9 to CAB metabolism [5] | tolerability [6] | glucuronidated metabolite in cells expressing UGT1A1 P152T [7] | formation of CAB-glucuronide by UGT1A9 wild-type ([8]; 24 h incubation with CAB) | CAB-glucuronide production by UGT1A9 wild-type ([8]; 48 h treatment with CAB) | additional metabolites in human liver microsomes [9] | metabolite formed in human liver microsomes [9] | aqueous solubility [10] | fractional contribution of UGT1A1 to CAB metabolism [11] | efficacy of inhibition of integrase-catalyzed viral DNA strand transfer [12]
C[C@H]1CO[C@@H]2Cn3cc(C(=O)NCc4ccc(F)cc4F)c(=O)c(O)c3C(=O)N12 [CAB, Cabotegravir] | not observed | not detectable above the background | readily glucuronidated | not observed | able to detect | observed the formation of CAB-glucuronide | 0.33 | well tolerated | undetectable | not observed | able to detect | no additional metabolites of CAB were detected | identified as CAB-glucuronide | 15 µg/mL (≈ 37 µM) | 0.67 | low or subnanomolar
C[C@@H]1CCO[C@H]2Cn3cc(C(=O)NCc4ccc(F)cc4F)c(=O)c(O)c3C(=O)N12 [DTG, dolutegravir] | – | – | readily glucuronidated | – | – | – | – | – | undetectable | – | – | – | – | – | – | –
CCc1c2c(nc3ccc(O)cc13)-c1cc3c(c(=O)n1C2)COC(=O)[C@]3(O)CC [SN-38, 7-ethyl-10-hydroxycamptothecin] | – | – | – | – | – | – | – | – | marked reduction | – | – | – | – | – | – | –
